For series [1], the system named is calcitonin receptor (CTR). Description: cAMP accumulation in transfected COS7 or 3T3-FlpIn cells. It counts as cell-based, human. The gist of the method:
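COS7 or 3T3-FlpIn cells transfected with PEI (DNA:PEI 1:6 in 150mM NaCl, 15 min), plated at 3 × 10⁴/well and held 48 h at 37°C, 5% CO₂. Signals converted to cAMP using a parallel standard curve, then normalised to 100 μM forskolin within each cell line. For efficacy, Black-Leff operational model (Logτ_c) applied, corrected for cell-surface expression.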
(In general: cAMP levels reflect the balance of adenylyl cyclase and phosphodiesterase activity.)

The subject of series [2] is calcitonin receptor (CTR). Put plainly: Whole cell radioligand competition binding with 125I-sCT. The settings on record: competition with 125I-sCT(8-32), N130D mutant; five independent experiments. More on the design: species or system human. In outline:
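Cos7 cells in DMEM/10% FBS, transiently transfected with PEI (DNA:PEI 1:6 in 150mM NaCl, 15 min) and seeded at 3 × 10⁴/well for 48 h at 37°C, 5% CO₂. Total binding: 0.05 nM ¹²⁵I-sCT(8-32) alone. Nonspecific binding: co-incubation with 1 μM sCT(8-32). Each experiment normalised to its own specific binding.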

Another series concerns CTR. The settings on record: cited from earlier work.
The test system of series [3] is calcitonin receptor (CTR). Description: ERK1/2 phosphorylation. Format: cell-based, human. The conditions noted are these: H302A mutant, 3T3-FlpIn cells; four independent experiments in duplicate. In outline:
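3T3-FlpIn cells grown in DMEM with 10% v/v FBS at 37°C. Transient transfection used PEI; DNA and PEI in 150mM NaCl were combined 1:6 and left 15 min before adding to the cell suspension. Cells were plated at 3 × 10⁴/well and held 48 h at 37°C, 5% CO₂ before the pERK1/2 AlphaScreen read.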

Series [4] has as its system HA-FLAG-3C-CTR-3C-8xHis CTR with Gs protein heterotrimer. Put plainly: [35S]GTPγS binding on CTR expressed in insect cells. Format: biochemical, human. The settings on record: insect cell membranes, absence and presence of Gs heterotrimer; four independent experiments. On the technique in general: GTPγS resists hydrolysis and so accumulates on activated G proteins.
Series [5] can be described thus: cell surface ELISA to N-terminal epitope tag. The conditions noted are these: glycan lost; control: WT CTR.

Data on five molecules can be found in paper PMC5832441 (Nature, 2017).

On to salmon calcitonin [sCT], for which, in series [1] (COS7 cells, truncation after Trp413, 5 independent experiments in duplicate), the “sCT-mediated cAMP efficacy at Δ414 CTR” value is “no effect on receptor function”. For the same molecule, in series [1] (H302A mutant, 3T3-FlpIn cells, four independent experiments in duplicate), the “sCT potency in cAMP production at H302A CTR” value is “reduced potency”. In addition, in series [1] (N130D mutant, five independent experiments), the “sCT potency in cAMP accumulation at N130D CTR relative to WT” value is recorded as “reduce the potency”. Further, the “sCT affinity at N130D CTR compared to WT” value in series [2] is listed as “reduced affinity”. In addition, in the series on CTR, the off-rate entry is listed as “very slow off-rate”. The “sCT potency in phosphorylation of ERK1/2 at H302A CTR” value in series [3] is listed as “reduced potency”. For the same molecule, the “G protein activation via GTPγS binding, sCT concentration response” value in series [4] was “can robustly activate Gs”.

B1: calcitonin receptor (CTR): N28D (protein)
parent chain: MRFTFTSRCLALFLLLNHPTPILPAFSNQTYPTIEPKPFLYVVGRKKMMDAQYKCYDRMQQLPAYQGEGPYCNRTWDGWLCWDDTPAGVLSYQFCPDYFPDFDPSEKVTKYCDEKGVWFKHPENNRTWSNYTMCNAFTPEKLKNAYVLYYLAIVGHSLSIFTLVISLGIFVFFRSLGCQRVTLHKNMFLTYILNSMIIIIHLVEVVPNGELVRRDPVSCKILHFFHQYMMACNYFWMLCEGIYLHTLIVVAVFTEKQRLRWYYLLGWGFPLVPTTIHAITRAVYFNDNCWLSVETHLLYIIHGPVMAALVVNFFFLLNIVRVLVTKMRETHEAESHMYLKAVKATMILVPLLGIQFVVFPWRPSNKMLGKIYDYVMHSLIHFQGFFVATIYCFCNNEVQTTVKRQWAQFKIQWNQRWGRRPSNRSARAAAAAAEAGDIPIYICHQELRNEPANNQGEESAEIIPLNIIEQESSA
With B1, in series [5], the expression_or_secretion entry is given as “no change”.

B2: calcitonin receptor (CTR): N73D (protein)
parent chain: MRFTFTSRCLALFLLLNHPTPILPAFSNQTYPTIEPKPFLYVVGRKKMMDAQYKCYDRMQQLPAYQGEGPYCNRTWDGWLCWDDTPAGVLSYQFCPDYFPDFDPSEKVTKYCDEKGVWFKHPENNRTWSNYTMCNAFTPEKLKNAYVLYYLAIVGHSLSIFTLVISLGIFVFFRSLGCQRVTLHKNMFLTYILNSMIIIIHLVEVVPNGELVRRDPVSCKILHFFHQYMMACNYFWMLCEGIYLHTLIVVAVFTEKQRLRWYYLLGWGFPLVPTTIHAITRAVYFNDNCWLSVETHLLYIIHGPVMAALVVNFFFLLNIVRVLVTKMRETHEAESHMYLKAVKATMILVPLLGIQFVVFPWRPSNKMLGKIYDYVMHSLIHFQGFFVATIYCFCNNEVQTTVKRQWAQFKIQWNQRWGRRPSNRSARAAAAAAEAGDIPIYICHQELRNEPANNQGEESAEIIPLNIIEQESSA
Regarding B2, the expression_or_secretion result in series [5] is reported as “no change”.

B3: calcitonin receptor (CTR): N125D (protein)
parent chain: MRFTFTSRCLALFLLLNHPTPILPAFSNQTYPTIEPKPFLYVVGRKKMMDAQYKCYDRMQQLPAYQGEGPYCNRTWDGWLCWDDTPAGVLSYQFCPDYFPDFDPSEKVTKYCDEKGVWFKHPENNRTWSNYTMCNAFTPEKLKNAYVLYYLAIVGHSLSIFTLVISLGIFVFFRSLGCQRVTLHKNMFLTYILNSMIIIIHLVEVVPNGELVRRDPVSCKILHFFHQYMMACNYFWMLCEGIYLHTLIVVAVFTEKQRLRWYYLLGWGFPLVPTTIHAITRAVYFNDNCWLSVETHLLYIIHGPVMAALVVNFFFLLNIVRVLVTKMRETHEAESHMYLKAVKATMILVPLLGIQFVVFPWRPSNKMLGKIYDYVMHSLIHFQGFFVATIYCFCNNEVQTTVKRQWAQFKIQWNQRWGRRPSNRSARAAAAAAEAGDIPIYICHQELRNEPANNQGEESAEIIPLNIIEQESSA
B3: the expression_or_secretion entry in series [5] is on record as “no change”.

B4: calcitonin receptor (CTR): N130D (protein)
parent chain: MRFTFTSRCLALFLLLNHPTPILPAFSNQTYPTIEPKPFLYVVGRKKMMDAQYKCYDRMQQLPAYQGEGPYCNRTWDGWLCWDDTPAGVLSYQFCPDYFPDFDPSEKVTKYCDEKGVWFKHPENNRTWSNYTMCNAFTPEKLKNAYVLYYLAIVGHSLSIFTLVISLGIFVFFRSLGCQRVTLHKNMFLTYILNSMIIIIHLVEVVPNGELVRRDPVSCKILHFFHQYMMACNYFWMLCEGIYLHTLIVVAVFTEKQRLRWYYLLGWGFPLVPTTIHAITRAVYFNDNCWLSVETHLLYIIHGPVMAALVVNFFFLLNIVRVLVTKMRETHEAESHMYLKAVKATMILVPLLGIQFVVFPWRPSNKMLGKIYDYVMHSLIHFQGFFVATIYCFCNNEVQTTVKRQWAQFKIQWNQRWGRRPSNRSARAAAAAAEAGDIPIYICHQELRNEPANNQGEESAEIIPLNIIEQESSA
For the molecule B4, the expression_or_secretion entry in series [5] was “no change”.
